The source made the active and inactive calls. No cut-off for these calls is given here.
What was measured:
[1] = target: T1, C-X-C chemokine receptor type 6 (Homo sapiens, UniProt O00574); experiment: Antagonist activity at Prolink-tagged human CXCR6 receptor assessed as inhibition of forskolin-induced cAMP accumulation by DiscoveRx cell based assay relative to control; format: functional; set-up: concentration or dose not given beside the values
In short: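 CXCR6 β-arrestin cells in OptiMEM with 2% FBS, 500 cells/well, grown overnight; compounds added, then forskolin with 20 nM CXCL16 (stock concentrations) in HBSS/HEPES/BSA with RO-20-1724, 30 min at room temperature. cAMP read by LANCE Ultra TR-FRET after a further 30 min. Hill slope fixed at 1; at least two runs on different days, averaged pIC50 ± SD.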
Target sequence in this assay (O00574 whole entry, looked up): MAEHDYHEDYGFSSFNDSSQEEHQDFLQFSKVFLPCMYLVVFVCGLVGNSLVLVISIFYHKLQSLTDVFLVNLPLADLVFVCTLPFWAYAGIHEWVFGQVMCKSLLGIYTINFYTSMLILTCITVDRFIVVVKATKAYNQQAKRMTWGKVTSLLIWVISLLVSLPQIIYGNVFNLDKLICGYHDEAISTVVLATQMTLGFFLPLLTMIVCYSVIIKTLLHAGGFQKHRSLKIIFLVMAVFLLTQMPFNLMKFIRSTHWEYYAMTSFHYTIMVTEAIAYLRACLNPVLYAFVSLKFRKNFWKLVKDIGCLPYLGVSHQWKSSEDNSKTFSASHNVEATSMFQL

[2] = target: T1, C-X-C chemokine receptor type 6; experiment: Antagonist activity at Prolink-tagged human CXCR6 receptor assessed as inhibition of CXCL16-induced beta-arrestin recruitment by DiscoveRx cell based assay relative to control; set-up: concentration or dose not given beside the values
In short: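 CXCR6 β-arrestin cells in assay media without G418/hygromycin, 800 cells/well, grown overnight at 37 °C; compounds added acoustically (DMSO ≤0.3%), then 20 nM CXCL16 (final) for 90 min at 37 °C. PathHunter luminescence read. Normalized between CXCL16-alone and no-ligand wells; four-parameter fit with Hill slope fixed at 1; at least two runs on different days, averaged pIC50 ± SD.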
Target sequence in this assay (O00574 whole entry, looked up): as above

[3] = target: T1, C-X-C chemokine receptor type 6; experiment: Antagonist activity at Prolink-tagged human CXCR6 receptor assessed as inhibition of forskolin-induced cAMP accumulation by DiscoveRx cell based assay; format: functional
In short: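 Lance Ultra TR-FRET cAMP assay in CXCR6 β-arrestin cells, 500 cells/well in OptiMEM/2% FBS, grown overnight. Compound added, then forskolin (2.5 mM stock) in HBSS/HEPES/BSA/RO-20-1724 with or without 20 nM CXCL16, 30 min at room temperature. Eu-cAMP tracer and ULight anti-cAMP antibody added, read after 30 min. Curve fit with Hill slope 1; ≥2 independent runs.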
Target sequence in this assay (O00574 whole entry): as the sequence (O00574 whole entry, looked up) above

[4] = target: T1, C-X-C chemokine receptor type 6; experiment: Antagonist activity at Prolink-tagged human CXCR6 receptor assessed as inhibition of CXCL16-induced beta-arrestin recruitment by DiscoveRx cell based assay
Target sequence in this assay (O00574 whole entry): as the sequence (O00574 whole entry, looked up) above

Structure (SMILES)	inhibition ([1]; concentration not given here) [%]	inhibition ([2]; concentration not given here) [%]	IC50 [3] [µM]	IC50 [4] [µM]	inhibition [1]	inhibition [2]
COc1cc(C(=O)N[C@@H]2C[C@H]3CCC[C@@H](C2)N3CC(=O)Nc2ccc(Cl)cc2Cl)cc(OC)c1OC	105	105	0.9	0.16		
COc1cc(C(=O)N[C@@H]2C[C@H]3CCC[C@@H](C2)N3Cc2nc3ccccc3o2)cc(OC)c1OC	26	83	> 50	6.9		
COc1ccccc1CN1[C@@H]2CCC[C@H]1C[C@H](NC(=O)c1cc(OC)c(OC)c(OC)c1)C2			> 50	> 50	inactive	inactive
COc1cc(C(=O)N[C@@H]2C[C@H]3CCC[C@@H](C2)N3Cc2nc3c(Br)cccc3s2)cc(OC)c1OC	91	102	1	0.08		
COc1cc(C(=O)N[C@@H]2C[C@H]3CCC[C@@H](C2)N3CC(=O)Nc2ccccc2C)cc(OC)c1OC	101	104	9.3	0.79		
COc1cc(C(=O)N[C@@H]2C[C@H]3CCC[C@@H](C2)N3Cc2nc3cccc(Cl)c3s2)cc(OC)c1OC	93	102	8.9	0.26		
COc1cc(C(=O)N[C@@H]2C[C@H]3CCC[C@@H](C2)N3CC(=O)Nc2c(Cl)cccc2Cl)cc(OC)c1OC		57	> 40	38.2	inactive	
COc1cc(C(=O)N[C@@H]2C[C@H]3CCC[C@@H](C2)N3CC(=O)Nc2ccc(Cl)c(Cl)c2)cc(OC)c1OC	101	103	1.8	0.35		
COc1ccc(CN2[C@@H]3CCC[C@H]2C[C@H](NC(=O)c2cc(OC)c(OC)c(OC)c2)C3)cc1			> 50	> 50	inactive	inactive
COc1cc(C(=O)N[C@@H]2C[C@H]3CCC[C@@H](C2)N3CC(=O)Nc2ccccc2Br)cc(OC)c1OC	104	105	0.9	0.16		
COc1cc(C(=O)N[C@@H]2C[C@H]3CCC[C@@H](C2)N3Cc2nc3cc(Cl)ccc3s2)cc(OC)c1OC	90	100	3.2	0.17		
COc1cc(C(=O)N[C@@H]2C[C@H]3CCC[C@@H](C2)N3Cc2ccc3ccccc3c2)cc(OC)c1OC	30	94	47.3	3.4		
COc1cc(C(=O)N[C@@H]2C[C@H]3CCC[C@@H](C2)N3Cc2cn3ccccc3n2)cc(OC)c1OC			> 50	> 50	inactive	inactive
COc1cc(OC)cc(C(=O)N[C@@H]2C[C@H]3CCC[C@@H](C2)N3CC(=O)Nc2ccc(Cl)cc2)c1			> 40	> 40	inactive	inactive
COc1cc(C(=O)N[C@@H]2C[C@H]3CCC[C@@H](C2)N3Cc2ccccc2Cl)cc(OC)c1OC	101	99	11.5	6.8		
COc1cc(C(=O)N[C@@H]2C[C@H]3CCC[C@@H](C2)N3Cc2ccc(Cl)cc2)cc(OC)c1OC	58	90	38.6	23.7		
COc1cc(C(=O)N[C@@H]2C[C@H]3CCC[C@@H](C2)N3CC(=O)Nc2cc(Cl)ccc2Cl)cc(OC)c1OC	101	99	0.7	0.13		
COc1cc(C(=O)N[C@@H]2C[C@H]3CCC[C@@H](C2)N3CC(=O)Nc2cccc(C)c2)cc(OC)c1OC	92	102	17.9	1.8		
COc1ccccc1NC(=O)CN1[C@@H]2CCC[C@H]1C[C@H](NC(=O)c1cc(OC)c(OC)c(OC)c1)C2	100	102	14.7	2.1		
COc1cc(C(=O)N[C@@H]2C[C@H]3CCC[C@@H](C2)N3Cc2nc3ccccc3s2)cc(OC)c1OC	85	101	7.9	0.3		

Structure (SMILES)	inhibition ([1]; concentration not given here) [%]	inhibition ([2]; concentration not given here) [%]	IC50 [3] [µM]	IC50 [4] [µM]	inhibition [1]	inhibition [2]
COc1cc(C(=O)N[C@H]2C[C@H]3CCC[C@@H](C2)N3CC(=O)Nc2ccccc2)cc(OC)c1OC	70		40.9	> 40		inactive
COc1cc(C(=O)N[C@@H]2C[C@H]3CCC[C@@H](C2)N3CC(=O)Nc2ccc(F)cc2)cc(OC)c1OC	90	100	30.7	5.8		
COc1cc(C(=O)N[C@@H]2C[C@H]3CCC[C@@H](C2)N3CC(=O)Nc2cccc(Cl)c2Cl)cc(OC)c1OC	39 to 78	96 to 102	0.41 to 25.6	0.12 to 0.16		
COc1cc(C(=O)N[C@@H]2C[C@H]3CCC[C@@H](C2)N3Cc2nc3ccccc3[nH]2)cc(OC)c1OC		84	> 40	10.5	inactive	
COc1cc(C(=O)N[C@@H]2C[C@H]3CCC[C@@H](C2)N3CC(=O)Nc2cccc(Br)c2)cc(OC)c1OC	92	104	3.8	0.35		
COc1cc(C(=O)N[C@@H]2C[C@H]3CCC[C@@H](C2)N3CC(=O)Nc2ccccc2C(F)(F)F)cc(OC)c1OC	105	101	7.9	0.64		
COc1cc(C(=O)N[C@@H]2C[C@H]3CCC[C@@H](C2)N3CCc2nc3ccccc3s2)cc(OC)c1OC			> 50	> 50	inactive	inactive
COc1cc(C(=O)N[C@@H]2C[C@H]3CCC[C@@H](C2)N3CC(=O)Nc2cc(Cl)cc(Cl)c2)cc(OC)c1OC	96	104	1.3	0.31		
COc1ccc(NC(=O)CN2[C@@H]3CCC[C@H]2C[C@H](NC(=O)c2cc(OC)c(OC)c(OC)c2)C3)cc1		76	> 40	19	inactive	
COc1cc(C(=O)N[C@@H]2C[C@H]3CCC[C@@H](C2)N3CC(=O)Nc2ccccc2C#N)cc(OC)c1OC	105	91	7	0.93		
COc1cc(C(=O)N[C@@H]2C[C@H]3CCC[C@@H](C2)N3Cc2ccc3ccccc3n2)cc(OC)c1OC	88	88	40.3	6.7		
COc1cc(C(=O)N[C@@H]2C[C@H]3CCC[C@@H](C2)N3CC(=O)Nc2cccc(F)c2)cc(OC)c1OC	103	104	8.5	0.84		
COc1cc(C(=O)N[C@@H]2C[C@H]3CCC[C@@H](C2)N3Cc2nc3c(C)cccc3s2)cc(OC)c1OC	86	100	4.8	0.25		
CCOC(=O)c1ccccc1NC(=O)CN1[C@@H]2CCC[C@H]1C[C@H](NC(=O)c1cc(OC)c(OC)c(OC)c1)C2	96	79	6.9	1.6		
COc1cc(C(=O)N[C@@H]2C[C@H]3CCC[C@@H](C2)N3Cc2cc3ccccc3s2)cc(OC)c1OC	49	93	25	0.9		
COc1cccc(NC(=O)CN2[C@@H]3CCC[C@H]2C[C@H](NC(=O)c2cc(OC)c(OC)c(OC)c2)C3)c1	93	96	51	5.8		
COc1cc(C(=O)N[C@@H]2C[C@H]3CCC[C@@H](C2)N3Cc2c[nH]c3ccccc23)cc(OC)c1OC			> 50	> 50	inactive	inactive
COc1cc(C(=O)N[C@@H]2C[C@H]3CCC[C@@H](C2)N3Cc2cccc(Cl)c2)cc(OC)c1OC	100	97	14.8	9.5		
COc1cc(C(=O)N[C@@H]2C[C@H]3CCC[C@@H](C2)N3Cc2nc3c(F)cccc3s2)cc(OC)c1OC	105	103	1.9	0.11		
COc1cc(C(=O)N[C@@H]2C[C@H]3CC[C@@H](C2)N3CC(=O)Nc2ccccc2)cc(OC)c1OC		63	> 40		inactive	
